Columns and labels:
Assay type in all cases: functional
[1] = system: Mycobacterium tuberculosis; experiment: Antitubercular activity against rifampin and isoniazid-resistant Mycobacterium tuberculosis 2643 after 24 hrs by BACTEC radiometric susceptibility assay; conditions: Mycobacterium tuberculosis, 2643, 24 h
In short: (§1)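 BACTEC radiometric assay in 7H12 (12B) medium with 14C-palmitic acid as substrate; 14CO2 output read daily as Growth Index (GI) at 37 °C ± 1 °C. H37Rv inoculum grown in 12B vial to GI around 300. Compounds dissolved in DMSO. Control vial held 1:100 diluted bacterial suspension. Reading continued until control GI reached 30 or more. Daily change in GI compared with control to set susceptibility and MIC.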

[2] = system: Mycobacterium tuberculosis; experiment: Antitubercular activity against isoniazid-resistant Mycobacterium tuberculosis 433 after 24 hrs by BACTEC radiometric susceptibility assay; conditions: Mycobacterium tuberculosis, 433, 24 h; in short: as §1
[3] = system: Mycobacterium tuberculosis; experiment: Antitubercular activity against ethambutol-resistant Mycobacterium tuberculosis TB-2506/06 after 24 hrs by BACTEC radiometric susceptibility assay; conditions: TB-2506/06, 24 h; in short: as §1
[4] = system: Mycobacterium tuberculosis; experiment: Antitubercular activity against rifampin and isoniazid-resistant Mycobacterium tuberculosis TB-1678/05 after 24 hrs by BACTEC radiometric susceptibility assay; conditions: TB-1678/05, 24 h; in short: as §1

Measured: MIC

CC(C)CCO[C@@H]1C=CC(=O)[C@@H](COC(=O)C(C)(C)C)O1
1.56 µg/mL: all assays above

From ChEMBL document CHEMBL1782055, “2,3-dideoxy hex-2-enopyranosid-4-uloses as promising new anti-tubercular agents: design, synthesis, biological evaluation and SAR studies” (Eur J Med Chem, 2011)
